# Measured values of several laboratories.
# Lines come from different studies, so protocols differ.
# Target: Muscle, skeletal receptor tyrosine-protein kinase (MUSK, Homo sapiens, UniProt O15146)
# Residues used in one study (O15146 24-869): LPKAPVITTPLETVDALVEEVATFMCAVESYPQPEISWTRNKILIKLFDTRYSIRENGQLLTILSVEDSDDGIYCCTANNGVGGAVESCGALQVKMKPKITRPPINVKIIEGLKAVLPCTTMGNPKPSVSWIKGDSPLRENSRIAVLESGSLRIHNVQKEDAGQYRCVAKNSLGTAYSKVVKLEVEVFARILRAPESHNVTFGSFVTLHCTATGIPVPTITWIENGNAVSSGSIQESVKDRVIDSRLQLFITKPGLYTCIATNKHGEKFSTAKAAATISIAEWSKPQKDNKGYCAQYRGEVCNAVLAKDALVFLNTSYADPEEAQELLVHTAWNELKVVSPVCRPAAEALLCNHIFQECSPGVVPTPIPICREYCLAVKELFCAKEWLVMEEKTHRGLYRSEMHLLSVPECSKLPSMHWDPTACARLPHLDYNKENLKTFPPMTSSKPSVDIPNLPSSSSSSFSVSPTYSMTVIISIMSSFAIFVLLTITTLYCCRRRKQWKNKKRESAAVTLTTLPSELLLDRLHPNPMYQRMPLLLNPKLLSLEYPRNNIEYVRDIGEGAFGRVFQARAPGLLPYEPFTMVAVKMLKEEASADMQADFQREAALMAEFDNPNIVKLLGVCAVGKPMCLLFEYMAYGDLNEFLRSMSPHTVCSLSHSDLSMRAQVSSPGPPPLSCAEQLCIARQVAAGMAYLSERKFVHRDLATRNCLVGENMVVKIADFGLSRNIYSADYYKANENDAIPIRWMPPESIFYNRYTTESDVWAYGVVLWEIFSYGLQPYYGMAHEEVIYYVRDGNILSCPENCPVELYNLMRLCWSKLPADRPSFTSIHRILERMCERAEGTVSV
Compound,test,conditions,measurement,result
C1=C/COCc2cc(ccc2OCCN2CCCC2)Nc2nccc(n2)-c2cccc(c2)COC/1,binding,0.1 µM,remaining binding,89%
CCCCC(=O)Nc1ccc(-c2ccc3ncn(CCC)c(=O)c3c2)cn1,"binding, competition with immobilised ligand",0.5 µM,remaining binding,93%
CC(C)S(=O)(=O)c1ccc2nccc(Nc3ccc4sc(C5CCCC5)nc4c3)c2c1,"enzyme activity, inhibitor",1 µM,activity vs control,101%
CO[C@@H]1[C@H](N(C)C(=O)c2ccccc2)C[C@H]2O[C@]1(C)n1c3ccccc3c3c4c(c5c6ccccc6n2c5c31)C(=O)NC4,"enzyme activity, inhibitor",1 µM,inhibition,0%
Cc1ccc(NC(=O)c2ccnc(C(F)(F)F)c2)cc1-c1cc(OCCO)nc(N2CCOCC2)c1,"binding, competition with immobilised ligand",1 µM,remaining binding,91%
C#Cc1cc(-c2cc(Nc3nc(N[C@@H](C)c4ccc(F)cn4)ncc3Cl)n[nH]2)ccc1C=O,"enzyme activity, inhibitor",0.2 µM,inhibition,100%
CN1CCN(C(=O)c2ccc(NC(=O)Nc3ccc(N(C)c4ccnc(Nc5ccc(CS(C)(=O)=O)cc5)n4)cc3)cc2)CC1,"binding, competition with immobilised ligand",1 µM,remaining binding,11%
C=CC(=O)N1CCC([C@@H]2CCNc3c(C(N)=O)c(-c4ccc(Oc5ccccc5)cc4)nn32)CC1,"enzyme activity, inhibitor",1 µM,inhibition,16%
